ZTA DNA inh = ZTA (EBV) inhibition in EBNA-1 counter-screen; P03206; ZTA-DNA binding, fluorescence polarization; inhibition, % at 11 µM; 0.15% of 320,000 active; in the data active = inhibition above about 33%
NS3 helicase inh = HCV NS3 helicase inhibition | 0.56% of 290,000 active | AID 1800 | NS3 helicase DNA unwinding, Cy5 molecular beacon fluorescence | inhibition, % at 10.9 µM;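 active = inhibition above the mean of all tested compounds plus 3 SD, set per campaign, cut at about 35% in these data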
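Test system: hepatitis C virus NS3 helicase domain fragment enzyme. Also added: annealed dual-labelled DNA beacon duplex, ATP-started. Timing: 60 min unwinding reaction at 25 °C after ATP addition. Technique: Cy5 fluorescence. Measure: % inhibition of unwinding.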
HCV core dimer = blocks dimerization of HCV core protein | TR-FRET GST/Flag-core106 dimerization, 1536-well | inhibition, % at 5 µM | 0.33% of 300,000 active;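 active = inhibition above the mean of all tested compounds plus 3 SD, set per screening campaign, cut at about 45% in these data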
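Assay system: Tagged HCV core106 pair (GST and Flag) | Buffer or medium: KF-containing HEPES buffer, pH 7.45, DTT, CHAPS, BSA | Also added: Eu donor and XL665 acceptor anti-tag antibodies | Dosing: One concentration, 5 µM, in 0.5% DMSO | Timing: 4 h at 22.5 °C | Technique: TR-FRET 671 and 617 nm emission | Repeats: Singlicate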
EBNA-1 inhibitor = blocks EBNA-1 binding to DNA; EBNA-1 DNA binding, fluorescence polarization; inhibition, % at 14.8 µM; 0.34% of 300,000 active; in the data active = inhibition above about 28%
PP1 counter = counter-screen for PP5 inhibitors: inhibitors of human PP1-alpha; purified PP1alpha, OMFP fluorescence; inhibition, % at 6.7 µM; 0.9% of 320,000 active; AID 2235;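 active = inhibition above the mean inhibition of all tested compounds plus 3 SD, computed separately for each screening campaign, cut at about 15% in these data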
Target sequence (P62136 whole entry, looked up): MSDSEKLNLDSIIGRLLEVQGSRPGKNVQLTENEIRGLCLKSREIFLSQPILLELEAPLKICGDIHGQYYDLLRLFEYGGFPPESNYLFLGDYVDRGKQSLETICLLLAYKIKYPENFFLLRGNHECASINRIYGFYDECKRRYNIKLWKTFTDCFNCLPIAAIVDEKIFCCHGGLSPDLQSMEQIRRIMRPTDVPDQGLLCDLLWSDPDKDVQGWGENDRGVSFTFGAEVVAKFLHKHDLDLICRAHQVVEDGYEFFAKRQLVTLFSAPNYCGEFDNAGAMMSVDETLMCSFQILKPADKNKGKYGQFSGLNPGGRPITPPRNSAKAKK
EBNA-1 inh conf = EBNA-1 (EBV) inhibition, confirmation | 35% of 830 active | shares compounds with EBNA-1 inhibitor | inhibition, % at 14.8 µM | Recombinant EBNA-1 DBD, Cy5-DNA fluorescence polarization;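 active = mean inhibition across replicates above a set limit taken from the earlier primary screen, cut at about 28% in these data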
ZTA DNA inh trip = ZTA (EBV) inhibition, triplicate counter-screen | 830 tested, under 10 active | shares compounds with EBNA-1 inhibitor | inhibition, % at 11.1 µM | AID 2328 | Zta-ZRE DNA binding, Cy5 fluorescence polarization;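 active = mean inhibition over triplicates above a set limit taken from the primary EBNA-1 screen, cut at about 37% in these data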;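 also: purified full length Zta protein with Cy5 labeled ZRE DNA probe; inhibitors lower polarization by freeing the labeled DNA probe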
Numbers stand for hits; - = inactive; . = not tested or not shown. Only some compounds are listed: those with a hit (about 1.9% of all), similar ones and a draw of the others.

SMILES	ZTA DNA inh	NS3 helicase inh	HCV core dimer	EBNA-1 inhibitor	PP1 counter	EBNA-1 inh conf	ZTA DNA inh trip
CCCc1cc(=O)n2[nH]c(C)c(-c3ccccc3)c2n1	-	-	-	-	-	.	.
Cn1c2ccccc2c2cc(/C=N/NC(=O)c3ccc(O)cc3O)ccc21	-	-	-	-	-	.	.
Oc1ccc(C=NC2CCCCC2)cc1	-	-	-	-	-	.	.
COC(=O)Cc1c(C)c2ccc(OCC(=O)N3CCCC(C)C3)c(C)c2oc1=O (stereo not given)	-	-	-	48	-	-	-
CCN(CC)S(=O)(=O)c1cc(NC(=O)CSc2nc3c(cc2C#N)C(=O)CC(C)(C)C3)ccc1C	-	-	-	32	-	-	-
O=C(NN(CC(O)COc1ccccc1)CC(O)COc1ccccc1)c1ccccc1 (stereo not given)	-	-	-	-	-	.	.
CC1CCc2c(sc(/N=C/c3cccnc3)c2C(N)=O)C1 (stereo not given)	-	-	-	-	-	.	.
COc1ccc2nc(-c3ccc(Cl)cc3)cc(C(=O)O)c2c1	-	-	-	-	-	.	.
Cc1ccc(C=Nc2ccccc2C(N)=O)o1	-	-	-	-	-	.	.
Cc1csc(NC(=O)COc2ccc3c(C)cc(=O)oc3c2)n1	-	-	-	44	-	47	-
O=C(CCN1C(=O)/C(=C/c2cccs2)SC1=S)NC1=NCCS1	-	-	-	34	-	-	-
Oc1c(Cl)cc(Cl)cc1CNn1cnnc1	-	-	-	-	-	.	.
CCN1C(=O)/C(=C2/C=Cc3cc(C)ccc3N2CC)N(C)C1=S	-	-	-	29	-	-	-
CCN(CC(=O)Nc1c(F)cccc1F)C(=O)c1nc2nccc(C)n2n1	-	.	.	.	-	.	.
Cc1cc(SCC(=O)NC(=O)NCc2ccco2)nc2ccccc12	-	-	-	-	-	.	.
Cc1ccc(C)c(S(=O)(=O)N2CCCOC2CNC(=O)C(=O)NCc2ccncc2)c1 (stereo not given)	-	-	-	-	-	.	.
C=C(C)COc1ccc(-c2ncncc2-c2ccccc2)c(O)c1	-	-	-	-	-	.	.
O=C(Nc1cccc(S(=O)(=O)NC2=NCCCCC2)c1)c1cc(-c2ccco2)nc2ccccc12	-	-	69	39	17	-	-
O=C(Nc1ccccc1)Nc1ccccc1Br	-	-	-	-	-	.	.
Cc1ccc(C(C)NC(=O)C2CCCC2)c(C)c1 (stereo not given)	-	-	-	-	-	.	.
NS(=O)(=O)c1ccc(NC(=O)/C=C/c2cn(-c3ccccc3)nc2-c2cccc(Cl)c2)cc1	-	-	-	30	-	39	-
O=C(NCCC1=CCCCC1)c1c(O)nc2sccn2c1=O	-	.	-	-	-	.	.
O=C(Nc1cccc(Cl)c1Cl)C1CC(=O)N(c2ccc(Br)cc2)C1 (stereo not given)	-	-	-	60	-	-	-
Cc1ccc2nc(SCC(=O)NCc3cccs3)c(C#N)cc2c1	-	-	-	33	-	-	-
CCOC(=O)c1oc2ccccc2c1NC(=O)c1ccc(S(=O)(=O)N2CCCC2)cc1	-	-	-	36.6	-	46.6	-
Cc1cc(C)n(-c2nc(NC(C)(C)C)nc(NC(C)(C)C)n2)n1	-	-	-	-	-	.	.
O=C(COc1ccc2ccccc2c1)NNC(=O)Cc1ccccc1	-	-	-	28.1	-	34.7	-
O=C(CN1C(=O)NC2(CCc3ccccc32)C1=O)c1c[nH]c2ccccc12 (stereo not given)	-	.	-	-	-	.	.
CO/N=C(/c1nonc1N)N1CCN(c2ccc([N+](=O)[O-])cc2)CC1	-	-	-	33	-	-	-
Cc1ccc2c(c1)[nH]c1c(=O)n(Cc3ccco3)cnc12	-	-	-	70	-	37	-

Screens (PubChem)
